FLuc act counter: affects firefly luciferase, flagging false hits in luciferase stimulation screens | 200,000 tested, under 10 active | activation factor at 10 µM | ATPlite luciferase biochemical, luminescence, 10 min; 0 = ATP-free wells, 1 = DMSO control;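 active means luciferase activation factor, scaled between plate controls, of at least 2 with compound at 10 µM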
Target sequence (P08659 whole entry, looked up): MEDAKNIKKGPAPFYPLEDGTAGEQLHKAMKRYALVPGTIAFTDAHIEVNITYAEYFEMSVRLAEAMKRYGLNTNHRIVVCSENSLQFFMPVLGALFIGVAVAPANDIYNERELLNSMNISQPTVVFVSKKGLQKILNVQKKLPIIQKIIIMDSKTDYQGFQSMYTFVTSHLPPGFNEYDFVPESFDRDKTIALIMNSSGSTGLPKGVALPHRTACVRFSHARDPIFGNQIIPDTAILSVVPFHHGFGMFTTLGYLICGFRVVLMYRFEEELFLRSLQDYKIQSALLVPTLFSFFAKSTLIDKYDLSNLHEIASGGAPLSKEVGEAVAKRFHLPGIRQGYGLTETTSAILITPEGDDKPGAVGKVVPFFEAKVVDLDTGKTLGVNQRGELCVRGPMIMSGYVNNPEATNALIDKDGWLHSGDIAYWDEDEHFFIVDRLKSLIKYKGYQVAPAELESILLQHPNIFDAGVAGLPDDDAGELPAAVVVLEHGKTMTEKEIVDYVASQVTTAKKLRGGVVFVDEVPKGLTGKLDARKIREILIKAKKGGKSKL
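System: luciferase plus luciferin reagent, cell-free; medium: PBS as buffer for the ATP substrate; dosing: test compounds dosed from 2 mM stocks in 100% DMSO; timing: 10 min post-reagent at room temperature; measured by: luminescence measurement of luciferase light output; evaluation: luciferase activation, seen as luminescence increase over controls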
FLuc inhib CS: counter-screen for luciferase assay inhibitors: firefly luciferase inhibition; P08659; inhibition, % at 10 µM; ATPLite firefly luciferase biochemical luminescence, 10 min; 200,000 compounds, 1.5% hits;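 active means inhibition above about 50% when tested at 10 µM, limit read from the data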
NF-kB neuron act: raises NF-kB expression in human neuronal cells. AID 1239. 190,000 compounds, 1.6% hits. NF-kB reporter expression; active compounds read high. fold change at 12.5 µM; in the data active means fold change above about 3.3
APP 5'UTR act: APP 5'UTR luciferase reporter activation; SH-SY5Y APP 5'UTR luciferase reporter, luminescence; zero percent = DMSO vehicle wells; activation, % at 2 µM; 190,000 compounds, 1% hits; AID 1276;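 active means activation above a set limit, based on mean plus 3 SD of controls, cut at about 140% in these data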
STAT1 activator: increases IFN-gamma driven STAT1 reporter signal; NIH 3T3 STAT1-luciferase reporter, luminescence; 100% = IFN-gamma alone, no compound; activation (% of control), % at 5.5 µM; 200,000 compounds, 2.6% hits; AID 932;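 active means activation above the screen-wide mean activation plus 3 SD, cut at about 130% in these data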;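 further: raw ratio to IFN-gamma control signal so 100% means no change and 0% no light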
STAT1 activ conf: confirmation of STAT1 signaling activators; shares compounds with STAT1 activator; activation (% of control), % at 5.7 µM; 1,200 compounds, 97% hits; AID 1262; NIH 3T3 STAT1-luciferase reporter, IFN-gamma potentiation, luminescence; 100% = IFN-gamma EC80 alone, no compound;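 active means activation above a set limit carried over from the earlier primary STAT1 screen, cut at about 140% in these data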;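 further: simple ratio to median IFN-gamma plus DMSO wells so 0% means no light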
NFkB act: NF-kappaB activation in STAT1 activator counter-screen; shares compounds with STAT1 activator; HEK293T NF-kB luciferase reporter, TNF-alpha stimulated, luminescence; 100% = TNF-alpha with vehicle only; activation (% of control), % at 5.7 µM; AID 1306; 1,200 compounds, 43% hits;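 active means activation above the mean of solvent-only control wells plus 3 SD, set per campaign, cut at about 130% in these data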;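 further: TNF-alpha given at a submaximal dose yielding about 80% of full reporter signal; values are well signal over median control so 100% means no change and 0% no light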
STAT3 act 2: counter-screen for STAT1 activators: human STAT3 activation. 1,200 compounds, 46% hits. activation (% of control), % at 5.7 µM. U3A cells STAT3-luciferase reporter, IL-6, luminescence; cells lack STAT1; 100 = IL-6 alone, no compound effect. AID 1316. shares compounds with STAT1 activator;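 active means activation above the solvent-only control well mean plus 3 SD, set per plate batch, cut at about 110% in these data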;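 further: 0% = no luminescence and 100% = median IL-6 plus DMSO wells; higher means more STAT3 reporter activation so hits are non-selective activators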
Numbers without * were called inactive; x = no result shown. Hits are enriched below; roughly 4.3% of the tested compounds scored in any of these assays.

SMILES	FLuc act counter	FLuc inhib CS	NF-kB neuron act	APP 5'UTR act	STAT1 activator	STAT1 activ conf	NFkB act	STAT3 act 2
COc1ccccc1C/C(N)=N/OC(=O)/C=C/c1ccccc1	1.1	-6.4	1.14	21.8	106.4	x	x	x
CCN1C(=S)SC(=O)C1=C1C=C(C)OC(C)=C1	1	-3.6	1.37	44.3	97.7	x	x	x
CCCC(=O)Nc1nc2ccc(NC(=O)c3ccc(Br)o3)cc2s1	1.1	-8.3	0.58	-6.8	97.9	x	x	x
O=C(Nc1ccc(Cl)cc1)N1CCSCC1	1	0.8	1.42	-0.1	102.3	x	x	x
Cc1cc(C(=O)CN2C(=O)NC(CC(C)C)C2=O)c(C)n1-c1ccccc1F (stereo unspecified)	0.9	10.3	2.25	69.8	152.8*	183.2*	135.0*	130.8*
Cc1[nH]n(-c2ccccc2)c(=O)c1C=NCc1ccco1	0.7	28.3	3.79*	49.6	157.1*	185.8*	133.0	118.1*
Cn1c(C(=O)Nc2ccc3c(c2)OCCO3)cc2sccc21	0.2	81.4*	9.14*	152.4*	186.4*	271.9*	132.2	102.9
O=c1cc(/C=C/c2ccccc2)oc2ccccc12	0.9	14.7	4.59*	133.9	156.1*	191.7*	135.7*	123.9*
Oc1cc(-c2ccccc2)c2ccccc2c1	1.1	-10.1	0.86	19.4	104.2	x	x	x
O=C1OC(c2ccccc2)=C/C1=C/N1CCCCC1	0.6	35.8	1.27	65.5	170.5*	160.1*	119.3	116.6*
O=C(NCCc1ccncc1)c1ccccc1F	1	-2.5	1.14	11.9	101.0	x	x	x
CCN(CC)c1ccc(C(=O)Nc2ccccc2)cc1[N+](=O)[O-]	0.9	7.7	1.55	98.0	159.9*	163.1*	129.1	97.1
O=C(Cc1ccccc1)N[C@H](c1ccccc1)P(=O)(O)CO	1.1	-8.9	1.49	1.6	101.4	x	x	x
CCOC(=O)c1c(NC(=O)c2c(C(=O)O)cccc2[N+](=O)[O-])sc(C)c1C	1.1	-6.0	0.88	-6.6	98.4	x	x	x
N#Cc1c(/N=C/N2CCOCC2)sc2c1CCCCC2	0.8	22.8	4.88*	122.6	154.6*	194.2*	131.4	125.5*
COc1ccc(NC(=O)/C(Cl)=C(/Cl)S(=O)(=O)Cc2ccccc2)cn1	1	0.0	0.27	-76.9	170.3*	160.1*	90.2	116.0*
N/C(=N\OC(=O)c1ccco1)c1ccc(Br)cc1	0.7	33.5	3.71*	173.1*	161.7*	157.8*	122.7	101.6
N#C/C(=C/c1ccc(N2CCOCC2)o1)C(=O)Nc1ccccc1	0.4	55.2*	4.38*	162.1*	159.5*	194.8*	130.3	98.1
N/C(=N\OC(=O)c1cccc(Br)c1)c1ccc(Br)cc1	1	-1.2	0.98	-5.4	98.0	x	x	x
O=C(Nc1ccccc1)OC1CCS(=O)(=O)C1 (stereo unspecified)	1.1	-9.5	1.33	8.4	95.0	x	x	x
Cc1ncoc1C(=O)N1CCc2c([nH]c3ccccc23)C1c1ccccc1F (stereo unspecified)	1.1	-5.7	1.33	-7.7	91.2	x	x	x
COc1ccc(Nc2nc3ccccc3s2)cc1	0.8	21.0	7.25*	164.4*	158.6*	223.5*	143.2*	106.0
COc1ccc2[nH]c3c(=O)n(Cc4ccc(C(=O)N5CCCC5)cc4)c(=S)[nH]c3c2c1	1	-2.3	1.35	-5.2	98.0	x	x	x
O=C(Nc1ccc2nsnc2c1)c1ccc2c(c1)OCO2	0.3	70.5*	7.02*	150.0*	153.9*	213.8*	126.2	95.0
COc1ccccc1-c1nn2c(-c3ccco3)nnc2s1	0.7	26.9	1.4	44.1	172.1*	192.3*	137.9*	107.7
CCc1nnc(NC(=O)c2ccc3ccccc3n2)s1	0.8	23.9	3.79*	103.0	153.1*	175.9*	120.5	157.0*

From PubChem
